Assay results: ChEMBL document CHEMBL2375294, “Synthesis, structure-activity relationship analysis and kinetics study of reductive derivatives of flavonoids as Helicobacter pylori urease inhibitors” (Eur J Med Chem, 2013)

These molecules were tested against T1, Urease subunit alpha/Urease subunit beta (Helicobacter pylori (strain ATCC 700392 / 26695) (Campylobacterpylori), UniProt P69996) (assay: Inhibition of Helicobacter pylori ATCC 43504 urease-mediated ammonia production preincubated for 1.5 hrs by indophenol method).
T1 sequence (P69996 whole entry): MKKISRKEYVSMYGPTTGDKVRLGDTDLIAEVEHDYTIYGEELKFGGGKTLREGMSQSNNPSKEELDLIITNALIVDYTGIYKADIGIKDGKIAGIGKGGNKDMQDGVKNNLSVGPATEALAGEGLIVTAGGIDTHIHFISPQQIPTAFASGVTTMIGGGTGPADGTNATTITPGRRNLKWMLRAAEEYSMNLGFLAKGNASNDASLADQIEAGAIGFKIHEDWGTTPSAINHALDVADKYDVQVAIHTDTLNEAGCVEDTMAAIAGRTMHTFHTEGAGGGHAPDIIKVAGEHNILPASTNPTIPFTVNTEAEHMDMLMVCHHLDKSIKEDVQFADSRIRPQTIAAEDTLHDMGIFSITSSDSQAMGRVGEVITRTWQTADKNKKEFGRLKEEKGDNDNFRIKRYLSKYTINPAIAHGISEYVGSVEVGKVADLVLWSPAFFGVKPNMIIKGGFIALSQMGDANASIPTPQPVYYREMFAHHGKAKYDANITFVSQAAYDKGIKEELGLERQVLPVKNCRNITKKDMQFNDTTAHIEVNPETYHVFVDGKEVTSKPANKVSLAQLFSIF
T1 sequence (P14916 whole entry, further chain): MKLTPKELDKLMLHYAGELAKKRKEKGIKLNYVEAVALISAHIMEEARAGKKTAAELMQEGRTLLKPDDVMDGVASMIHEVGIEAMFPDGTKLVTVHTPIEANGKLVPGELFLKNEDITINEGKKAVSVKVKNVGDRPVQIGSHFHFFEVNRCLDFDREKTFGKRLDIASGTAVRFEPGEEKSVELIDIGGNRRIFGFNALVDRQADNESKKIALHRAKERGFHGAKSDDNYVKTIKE
For `O=c1c(O)c(-c2ccc(O)c(O)c2)oc2cc(O)cc(O)c12` [QUERCETIN], the IC50 was 11 µM.
For `O=c1c(-c2ccc(O)cc2)coc2cc(O)ccc12` [DAIDZEIN], the IC50 was 556 µM.
For `COc1ccc(C2=COc3cc(O)ccc3C2)cc1`, the IC50 was 86.2 µM.
`O=c1cc(-c2ccccc2)oc2cc(O)cc(O)c12` [CHRYSIN] showed an IC50 of 302 µM.
Work on `O=c1cc(-c2ccccc2)oc2cc(O)c(O)c(O)c12` [BAICALEIN] yielded an IC50 of 291 µM.
With `COc1ccc(C2COc3cc(OC)ccc3C2)cc1` (stereo not given) the IC50 was 1780 µM.
`Oc1ccc(C2=COc3c(ccc(O)c3O)C2)cc1` gave an IC50 of 0.85 µM.
`Oc1cc(O)c2c(c1)OC(c1ccccc1)C=C2` (stereo not given) showed an IC50 of 33.2 µM.
`Oc1cc2c(c(O)c1O)C=CC(c1ccccc1)O2` (stereo not given) was tested, and the IC50 was 22.1 µM.
`COc1cc(OC)c2c(=O)cc(-c3ccccc3)oc2c1` [CHRYSIN DIMETHYL ETHER] was tested, and the IC50 was 2180 µM.
`COc1ccc(C2=CCc3c(OC)c(OC)c(OC)c(OC)c3O2)cc1` was tested, and the IC50 was 3790 µM.
Work on `COc1ccc(C2COc3cc(OC)ccc3C2O)cc1` (stereo not given) yielded an IC50 of 3870 µM.
Work on `COc1cc(O)c(C(=O)CCc2ccccc2)c(OC)c1` yielded an IC50 of 1670 µM.
In the case of `COc1cc(O)c(C(=O)/C=C/c2ccccc2)c(OC)c1` [FLAVOKAWAIN B], the IC50 is reported as 1220 µM.
In the case of `COc1cc(O)c(C(=O)CCc2ccccc2)c(O)c1`, the IC50 is reported as 978 µM.
`COc1ccc(C(C)C(=O)c2ccc(OC)cc2O)cc1` (stereo not given) showed an IC50 of 2180 µM.
`COc1ccc(-c2coc3cc(O)ccc3c2=O)cc1` [FORMONONETIN] gave an IC50 of 2000 µM.
`COc1ccc(C2COc3cc(O)ccc3C2)cc1` (stereo not given) gave an IC50 of 358 µM.
With `COc1ccc(C(C)C(=O)c2ccc(O)cc2O)cc1` (stereo not given) the IC50 was 1050 µM.
With `O=c1cc(-c2ccc(O)cc2)oc2cc(O)cc(O)c12` [APIGENIN] the IC50 was 138 µM.
`COc1ccc(-c2coc3cc(OC)ccc3c2=O)cc1` showed an IC50 of 3530 µM.
With `O=c1cc(-c2ccc(O)c(O)c2)oc2cc(O)cc(O)c12` [LUTEOLIN] the IC50 was 35.4 µM.
`Oc1cc(O)c2c(c1)OC(c1ccc(O)c(O)c1)C=C2` (stereo not given) gave an IC50 of 4.42 µM.
Work on `COc1ccc(C2C=Cc3c(OC)c(OC)c(OC)c(OC)c3O2)cc1` (stereo not given) yielded an IC50 of 4170 µM.
`COc1ccc(C2CC(O)c3c(OC)c(OC)c(OC)c(OC)c3O2)cc1` (stereo not given) was tested, and the IC50 was 4850 µM.
In the case of `COc1ccc(-c2cc(=O)c3c(OC)c(OC)c(OC)c(OC)c3o2)cc1` [TANGERETIN], the IC50 is reported as 4630 µM.
With `O=C1CC(c2ccc(O)cc2)Oc2cc(O)cc(O)c21` (stereo not given) the IC50 was 328 µM.
Molecule `Oc1ccc(C2COc3cc(O)ccc3C2)cc1` (stereo not given) has an IC50 of 92.9 µM.

What follows are molecules tested against Urease subunit alpha/Urease subunit beta (Helicobacter pylori (strain ATCC 700392 / 26695) (Campylobacterpylori)) (UniProt P69996+P14916) (assay: Ratio of acetohydroxamic acid IC50 to compound IC50 for Helicobacter pylori ATCC 43504 urease).
Chain of Urease subunit alpha/Urease subunit beta (Helicobacter pylori (strain ATCC 700392 / 26695) (Campylobacterpylori)) (P14916 whole entry, looked up): as the sequence (P14916 whole entry, further chain) above
Chain of Urease subunit alpha/Urease subunit beta (Helicobacter pylori (strain ATCC 700392 / 26695) (Campylobacterpylori)) (P69996 whole entry, looked up): as the sequence (P69996 whole entry) above
For `Oc1ccc(C2=COc3c(ccc(O)c3O)C2)cc1`, the Ratio IC50 was 20.

The molecules below were run against T1, Urease subunit alpha/Urease subunit beta (assay: Competitive inhibition of Helicobacter pylori ATCC 43504 urease using urea as substrate by Lineweaver-Burk/Dixon plot analysis).
Procedure, shortened: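 Crude urease from H. pylori ATCC 43504, grown 24 h at 37 °C under microaerobic conditions in Brucella broth with 10% heat-inactivated horse serum. Enzyme (10 U) was pre-incubated with inhibitor for 1.5 h at room temperature. Ammonia was read by the indophenol method while urea varied at several inhibitor levels. Ki came from a Lineweaver–Burk slope replot x-intercept or a Dixon plot intersection. Run in triplicate.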
Work on `Oc1ccc(C2=COc3c(ccc(O)c3O)C2)cc1` yielded a Ki of 0.641 µM.
